We go through one molecule from ChEMBL document CHEMBL3525945, “Metabolic switching of BILR 355 in the presence of ritonavir. II. Uncovering novel contributions by gut bacteria and aldehyde oxidase” (Drug Metab Dispos, 2012).

One series concerns the target T1, Cytochrome P450 2A6 (Homo sapiens, UniProt P11509).
T1 sequence (P11509 whole entry): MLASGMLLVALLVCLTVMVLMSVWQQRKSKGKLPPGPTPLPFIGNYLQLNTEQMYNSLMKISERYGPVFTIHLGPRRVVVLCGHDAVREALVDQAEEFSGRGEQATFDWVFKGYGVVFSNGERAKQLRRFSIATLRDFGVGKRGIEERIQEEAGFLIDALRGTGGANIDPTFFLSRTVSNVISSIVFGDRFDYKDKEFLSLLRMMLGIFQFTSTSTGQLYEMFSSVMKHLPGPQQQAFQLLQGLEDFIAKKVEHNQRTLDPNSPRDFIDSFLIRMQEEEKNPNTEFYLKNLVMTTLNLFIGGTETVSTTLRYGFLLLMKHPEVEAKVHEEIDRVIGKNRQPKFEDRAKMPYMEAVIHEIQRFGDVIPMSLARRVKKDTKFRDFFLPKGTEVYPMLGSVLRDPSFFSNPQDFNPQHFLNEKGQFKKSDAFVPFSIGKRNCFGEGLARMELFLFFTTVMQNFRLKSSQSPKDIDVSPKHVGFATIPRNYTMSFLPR
Nature of the series: Activity at recombinant CYP2A6 (unknown origin) expressed in baculovirus-infected insect cells assessed as enzyme-mediated drug depletion at 1 to 10 uM by LC-MS/MS analysis in presence of NADPH. It is filed as ADME. The essentials:
(§1)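 BILR 402 (1 or 10 μM) with baculovirus/insect-cell recombinant CYPs, levels scaled to average liver content (1A2 2, 2A6 1, 2B6 0.1, 2C9 1.5, 2C19 1.5, 2D6 0.3, 3A4 5 pmol/mL). Buffer 0.1 M potassium phosphate, 5 mM MgCl2, pH 7.4; 2.5 mM NADPH; 37 °C. Non-transfected insect microsomes served as controls. Aliquots taken 0.5–30 min and acetonitrile-quenched; depletion measured by LC-MS/MS with isotope-labelled internal standard.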

The test system of a further series is Liver cytosol. Nature of the series: Drug metabolism in human liver cytosol assessed as BILR355 formation at 10 uM by LC-MS/MS analysis. It is filed as ADME, tissue-based. The essentials: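 BILR 402 (10 μM final) was incubated with human liver S9 or cytosol (1 mg/mL protein) in 0.05 M potassium phosphate pH 7.4 at 37 °C. Runs were done with or without 2.5 mM NADPH. Samples at 10, 20, 30 and 60 min were quenched in nevirapine/acetonitrile, filtered and analysed by LC-MS/MS; duplicate.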

The target of series [1] is T2, Cytochrome P450 3A4 (Homo sapiens, UniProt P08684). The experiment in a line: Activity at recombinant CYP3A4 (unknown origin) expressed in baculovirus-infected insect cells assessed as enzyme-mediated drug depletion at 1 to 10 uM by LC-MS/MS analysis in presence of NADPH. It is filed as ADME. The settings on record: TDE = time-dependent effect. The essentials: as §1
T2 sequence (P08684 whole entry): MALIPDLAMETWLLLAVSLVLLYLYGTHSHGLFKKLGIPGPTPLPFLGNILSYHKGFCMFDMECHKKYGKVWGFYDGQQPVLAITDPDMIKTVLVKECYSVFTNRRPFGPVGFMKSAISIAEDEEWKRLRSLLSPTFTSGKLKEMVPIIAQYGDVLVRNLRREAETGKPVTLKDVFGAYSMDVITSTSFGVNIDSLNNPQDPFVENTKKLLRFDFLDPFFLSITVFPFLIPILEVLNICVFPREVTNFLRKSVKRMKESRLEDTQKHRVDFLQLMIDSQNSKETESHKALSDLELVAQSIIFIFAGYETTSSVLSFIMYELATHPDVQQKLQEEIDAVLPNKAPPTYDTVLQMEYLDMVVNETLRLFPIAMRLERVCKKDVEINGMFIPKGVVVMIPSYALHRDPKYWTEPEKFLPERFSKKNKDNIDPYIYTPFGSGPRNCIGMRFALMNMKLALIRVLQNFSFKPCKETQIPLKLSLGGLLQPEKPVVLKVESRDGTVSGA

Series [2] concerns the target T2, Cytochrome P450 3A4. Nature of the series: Activity at recombinant CYP3A4 (unknown origin) expressed in baculovirus-infected insect cells assessed as enzyme-mediated drug depletion by measuring compound level at 1 uM after 4 mins by LC-MS/MS analysis in presence of NADPH. It counts as ADME. The essentials:
(§2)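 rCYP3A4 (5 pmol/mL) incubated with BILR 402 at 1 or 10 μM in 0.1 M potassium phosphate/5 mM MgCl2, pH 7.4, with NADPH at 37 °C. Remaining BILR 402 and BILR 355 formed were read at 4 min by LC-MS/MS against a labelled internal standard.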

The target in series [3] is T2, Cytochrome P450 3A4. The experiment in a line: Activity at recombinant CYP3A4 (unknown origin) expressed in baculovirus-infected insect cells assessed as enzyme-mediated drug depletion by measuring compound level at 10 uM after 4 mins by LC-MS/MS analysis in presence of NADPH. It is filed as ADME. The gist of the method:
as §2

The next series has as its target T3, Aldehyde oxidase (Homo sapiens, UniProt Q06278).
T3 sequence (Q06278 whole entry): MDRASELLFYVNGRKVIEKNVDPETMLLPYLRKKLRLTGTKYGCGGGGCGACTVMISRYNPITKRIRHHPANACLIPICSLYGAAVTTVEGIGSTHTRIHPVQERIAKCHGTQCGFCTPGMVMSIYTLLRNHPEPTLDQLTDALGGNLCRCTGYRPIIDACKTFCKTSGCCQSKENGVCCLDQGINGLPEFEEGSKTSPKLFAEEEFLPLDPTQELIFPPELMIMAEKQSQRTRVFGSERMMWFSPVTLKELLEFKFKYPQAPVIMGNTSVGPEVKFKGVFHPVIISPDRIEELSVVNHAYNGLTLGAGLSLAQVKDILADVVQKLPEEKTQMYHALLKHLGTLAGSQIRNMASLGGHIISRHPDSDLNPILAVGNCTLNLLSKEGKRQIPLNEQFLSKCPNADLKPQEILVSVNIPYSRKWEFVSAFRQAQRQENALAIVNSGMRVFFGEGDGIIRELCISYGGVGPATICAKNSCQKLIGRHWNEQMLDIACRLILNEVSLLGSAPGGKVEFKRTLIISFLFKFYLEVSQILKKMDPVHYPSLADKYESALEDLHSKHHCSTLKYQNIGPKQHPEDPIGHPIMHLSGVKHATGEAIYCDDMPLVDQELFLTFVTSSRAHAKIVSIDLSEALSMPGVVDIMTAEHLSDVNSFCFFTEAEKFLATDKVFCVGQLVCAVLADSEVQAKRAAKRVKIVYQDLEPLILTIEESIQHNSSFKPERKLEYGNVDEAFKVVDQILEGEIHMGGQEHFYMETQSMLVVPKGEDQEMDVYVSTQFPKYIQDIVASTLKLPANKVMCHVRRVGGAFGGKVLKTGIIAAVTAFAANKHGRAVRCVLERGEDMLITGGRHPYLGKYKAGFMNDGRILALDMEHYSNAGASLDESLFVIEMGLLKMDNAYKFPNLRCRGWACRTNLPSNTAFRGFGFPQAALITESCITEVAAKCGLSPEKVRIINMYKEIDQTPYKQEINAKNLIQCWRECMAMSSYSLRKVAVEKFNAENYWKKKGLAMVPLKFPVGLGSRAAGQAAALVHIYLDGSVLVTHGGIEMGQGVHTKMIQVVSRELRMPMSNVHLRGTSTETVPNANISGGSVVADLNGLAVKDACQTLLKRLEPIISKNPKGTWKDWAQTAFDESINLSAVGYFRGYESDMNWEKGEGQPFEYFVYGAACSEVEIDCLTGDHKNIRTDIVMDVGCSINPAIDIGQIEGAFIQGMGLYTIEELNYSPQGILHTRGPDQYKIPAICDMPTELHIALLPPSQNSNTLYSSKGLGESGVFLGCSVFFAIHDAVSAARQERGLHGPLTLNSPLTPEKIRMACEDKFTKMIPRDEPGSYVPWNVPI
Nature of the series: Drug metabolism in human liver cytosol assessed as intrinsic clearance for high affinity low capacity site aldehyde-oxidase-mediated BILR516 metabolite formation measured per mg protein after 10 mins by Eadie-Hofstee plot analysis. It is filed as ADME, tissue-based. The gist of the method: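 Human liver cytosol (0.1 mg/mL) was incubated with BILR 402 at 12 concentrations, 0.061–125 μM, for 10 min at 37 °C in 0.05 M potassium phosphate pH 7.4 without NADPH, within the linear range for protein and time. […] Apparent Km and Vmax were derived from the kinetic data.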

As to `CCN1c2ncc(CCOc3ccnc4ccccc34)cc2C(=O)N(C)c2cccnc21`, the Drug metabolism entry is “metabolite_not_detected” on Cytochrome P450 2A6; “metabolite_not_detected” in the series on Liver cytosol; “tde” at Cytochrome P450 3A4 [1]; 0.25 µM on Cytochrome P450 3A4 [2]; 5 µM on Cytochrome P450 3A4 [3]. The CLHH on Aldehyde oxidase was 437 µL/min/mg.
